Assay results: ChEMBL document CHEMBL2177067 (J Med Chem, 2012)
In brackets after ≈: the same amount, converted by molar mass.

Tested on: Staphylococcus aureus
Experiment: Antibacterial activity against Staphylococcus aureus ATCC 25923 by broth microdilution method in presence of reserpine
Format: functional

Row | SMILES | MIC [µM]
1 | Cc1c(CCC(=O)O)c(=O)oc2c(C)c(OCc3ccc(-c4ccc(Cl)c(Cl)c4)cc3)ccc12 | 6.3
2 | Cc1c(CCC(=O)O)c(=O)oc2c(C)c(OCc3ccc4ccccc4c3)ccc12 | > 100
3 | Cc1c(CCCC(=O)O)c(=O)oc2c(C)c(OCc3ccc(-c4ccccc4)cc3)ccc12 | > 100
4 | Cc1c(CC(=O)O)c(=O)oc2c(C)c(OCc3ccc(-c4ccccc4)cc3)ccc12 | 12.5
5 | Cc1c(OCc2ccc(-c3ccccc3)cc2)ccc2cc(CCC(=O)O)c(=O)oc12 | > 100

Tested on: not listed separately
Experiment: Selectivity index, ratio of CC50 for human HeLa cells to MIC for Bacillus anthracis
Format: functional
Outline: (§1)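 Selectivity index is HeLa CC50 (MTS assay) divided by the bacterial MIC.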

Row | SMILES | Selectivity Index
6 | CNC(=O)CCc1c(C)c2ccc(OCc3ccc(-c4ccc(Cl)cc4)cc3)c(C)c2oc1=O | 0.91
7 | Cc1c(CCC(=O)O)c(=O)oc2c(C)c(OCc3ccc(-c4ccc(Cl)c(Cl)c4)cc3)ccc12 | 6.4
8 | Cc1c(CCC(=O)O)c(=O)oc2c(C)c(OCc3ccc4ccccc4c3)ccc12 | 7.6
9 | Cc1c(CCC(=O)NCCN(C)C)c(=O)oc2c(C)c(OCc3ccc(-c4ccccc4)cc3)ccc12 | 0.44
10 | Cc1c(CCC(=O)O)c(=O)oc2cc(OCc3ccccc3-c3ccccc3)ccc12 | 1.6
11 | Cc1c(CCCC(=O)O)c(=O)oc2c(C)c(OCc3ccc(-c4ccccc4)cc3)ccc12 | 25
12 | Cc1c(CCC(=O)O)c(=O)oc2cc(OCc3ccc(-c4ccccc4)cc3)ccc12 | 8.5
13 | Cc1c(CCC(=O)O)c(=O)oc2c(C)c(OCc3ccc(-c4ccc(F)cc4)cc3)ccc12 | >24
14 | Cc1c(CCC(=O)O)c(=O)oc2c(C)c(OCc3cccc4ccccc34)ccc12 | 0.09
15 | Cc1c(CC(=O)O)c(=O)oc2c(C)c(OCc3ccc(-c4ccccc4)cc3)ccc12 | 46
16 | Cc1c(CCC(=O)O)c(=O)oc2c(C)c(OCc3ccccc3-c3ccccc3)ccc12 | 1.8
17 | Cc1c(OCc2ccc(-c3ccccc3)cc2)ccc2cc(CCC(=O)O)c(=O)oc12 | >40
18 | Cc1c(CCC(=O)O)c(=O)oc2cc(OCc3cccc(-c4ccccc4)c3)ccc12 | 4

Tested on: not listed separately
Experiment: Selectivity index, ratio of CC50 for human HeLa cells to MIC for Staphylococcus aureus ATCC 25923
Format: functional
Outline: as §1

Row | SMILES | Selectivity Index
19 | CNC(=O)CCc1c(C)c2ccc(OCc3ccc(-c4ccc(Cl)cc4)cc3)c(C)c2oc1=O | 0.91
20 | Cc1c(CCC(=O)O)c(=O)oc2c(C)c(OCc3ccc(-c4ccc(Cl)c(Cl)c4)cc3)ccc12 | 6.4
21 | Cc1c(CCC(=O)O)c(=O)oc2c(C)c(OCc3ccc4ccccc4c3)ccc12 | <1
22 | Cc1c(CCC(=O)NCCN(C)C)c(=O)oc2c(C)c(OCc3ccc(-c4ccccc4)cc3)ccc12 | 0.22
23 | Cc1c(CCC(=O)O)c(=O)oc2cc(OCc3ccccc3-c3ccccc3)ccc12 | 0.6
24 | Cc1c(CCCC(=O)O)c(=O)oc2c(C)c(OCc3ccc(-c4ccccc4)cc3)ccc12 | <0.8
25 | Cc1c(CCC(=O)O)c(=O)oc2cc(OCc3ccc(-c4ccccc4)cc3)ccc12 | 6.8
26 | Cc1c(CCC(=O)O)c(=O)oc2c(C)c(OCc3ccc(-c4ccc(F)cc4)cc3)ccc12 | 6.4
27 | Cc1c(CCC(=O)O)c(=O)oc2c(C)c(OCc3cccc4ccccc34)ccc12 | <0.06
28 | Cc1c(CC(=O)O)c(=O)oc2c(C)c(OCc3ccc(-c4ccccc4)cc3)ccc12 | 14
29 | Cc1c(CCC(=O)O)c(=O)oc2c(C)c(OCc3ccccc3-c3ccccc3)ccc12 | 0.4
30 | Cc1c(OCc2ccc(-c3ccccc3)cc2)ccc2cc(CCC(=O)O)c(=O)oc12 | 2.5
31 | Cc1c(CCC(=O)O)c(=O)oc2cc(OCc3cccc(-c4ccccc4)c3)ccc12 | 1

Biological target: T1, Replicative DNA helicase (Bacillus anthracis, UniProt A0A6L8Q2B7)
T1 sequence (A0A6L8Q2B7 whole entry): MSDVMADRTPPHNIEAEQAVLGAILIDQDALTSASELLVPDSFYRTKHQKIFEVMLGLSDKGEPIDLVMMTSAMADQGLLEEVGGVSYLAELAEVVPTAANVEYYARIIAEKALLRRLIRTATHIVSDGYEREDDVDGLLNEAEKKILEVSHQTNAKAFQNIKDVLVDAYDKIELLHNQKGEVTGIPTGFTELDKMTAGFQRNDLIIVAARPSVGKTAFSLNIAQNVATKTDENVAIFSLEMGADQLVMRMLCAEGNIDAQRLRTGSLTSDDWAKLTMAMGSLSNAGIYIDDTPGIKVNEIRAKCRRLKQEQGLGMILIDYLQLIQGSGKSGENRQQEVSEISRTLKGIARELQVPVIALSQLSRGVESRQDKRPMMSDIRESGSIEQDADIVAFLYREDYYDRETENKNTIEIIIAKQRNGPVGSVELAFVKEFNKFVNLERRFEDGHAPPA
Experiment: Inhibition of Bacillus anthracis Sterne 34F2 replicative DNA helicase-mediated ATP-dependent dissociation of Hel-5'FAM:Hel-3'BHQ by FRET assay
Parameters: species or system Bacillus anthracis str. Sterne
Outline: (§2)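 Unwinding was read by FRET as helicase-driven, ATP-dependent dissociation of annealed Hel-5′FAM and Hel-3′BHQ oligonucleotides, one fluorescent and the other quencher-labelled. The replicative helicases were prepared as described earlier.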

Row | SMILES | IC50 [µM]
32 | CNC(=O)CCc1c(C)c2ccc(OCc3ccc(-c4ccc(Cl)cc4)cc3)c(C)c2oc1=O | > 100
33 | Cc1c(CCC(=O)O)c(=O)oc2c(C)c(OCc3ccc(-c4ccc(Cl)c(Cl)c4)cc3)ccc12 | 3
34 | Cc1c(CCC(=O)O)c(=O)oc2c(C)c(OCc3ccc4ccccc4c3)ccc12 | 9
35 | Cc1c(CCC(=O)NCCN(C)C)c(=O)oc2c(C)c(OCc3ccc(-c4ccccc4)cc3)ccc12 | 1.8
36 | Cc1c(CCC(=O)O)c(=O)oc2cc(OCc3ccccc3-c3ccccc3)ccc12 | 19
37 | Cc1c(CCCC(=O)O)c(=O)oc2c(C)c(OCc3ccc(-c4ccccc4)cc3)ccc12 | 2
38 | Cc1c(CCC(=O)O)c(=O)oc2cc(OCc3ccc(-c4ccccc4)cc3)ccc12 | 9.7
39 | Cc1c(CCC(=O)O)c(=O)oc2c(C)c(OCc3ccc(-c4ccc(F)cc4)cc3)ccc12 | 5.1
40 | Cc1c(CC(=O)O)c(=O)oc2c(C)c(OCc3ccc(-c4ccccc4)cc3)ccc12 | 9
41 | Cc1c(CCC(=O)O)c(=O)oc2c(C)c(OCc3ccccc3-c3ccccc3)ccc12 | 10.2
42 | Cc1c(OCc2ccc(-c3ccccc3)cc2)ccc2cc(CCC(=O)O)c(=O)oc12 | 21
43 | Cc1c(CCC(=O)O)c(=O)oc2cc(OCc3cccc(-c4ccccc4)c3)ccc12 | 15

Tested on: Staphylococcus aureus
Experiment: Antibacterial activity against Staphylococcus aureus ATCC 25923 by broth microdilution method
Format: functional

Row | SMILES | MIC [µM]
44 | CNC(=O)CCc1c(C)c2ccc(OCc3ccc(-c4ccc(Cl)cc4)cc3)c(C)c2oc1=O | > 100
45 | Cc1c(CCC(=O)O)c(=O)oc2c(C)c(OCc3ccc(-c4ccc(Cl)c(Cl)c4)cc3)ccc12 | 3 (≈ 1.49 µg/mL)
46 | Cc1c(CCC(=O)O)c(=O)oc2c(C)c(OCc3ccc4ccccc4c3)ccc12 | > 100
47 | Cc1c(CCC(=O)NCCN(C)C)c(=O)oc2c(C)c(OCc3ccc(-c4ccccc4)cc3)ccc12 | 5 (≈ 2.49 µg/mL)
48 | Cc1c(CCC(=O)O)c(=O)oc2cc(OCc3ccccc3-c3ccccc3)ccc12 | 12.5 (≈ 5.18 µg/mL)
49 | Cc1c(CCCC(=O)O)c(=O)oc2c(C)c(OCc3ccc(-c4ccccc4)cc3)ccc12 | > 100
50 | Cc1c(CCC(=O)O)c(=O)oc2cc(OCc3ccc(-c4ccccc4)cc3)ccc12 | 3.12 (≈ 1.3 µg/mL)
51 | Cc1c(CCC(=O)O)c(=O)oc2c(C)c(OCc3ccc(-c4ccc(F)cc4)cc3)ccc12 | 3 (≈ 1.34 µg/mL)
52 | Cc1c(CCC(=O)O)c(=O)oc2c(C)c(OCc3cccc4ccccc34)ccc12 | > 100
53 | Cc1c(CC(=O)O)c(=O)oc2c(C)c(OCc3ccc(-c4ccccc4)cc3)ccc12 | 8.2 (≈ 3.4 µg/mL)
54 | Cc1c(CCC(=O)O)c(=O)oc2c(C)c(OCc3ccccc3-c3ccccc3)ccc12 | 10 (≈ 4.28 µg/mL)
55 | Cc1c(OCc2ccc(-c3ccccc3)cc2)ccc2cc(CCC(=O)O)c(=O)oc12 | > 100
56 | Cc1c(CCC(=O)O)c(=O)oc2cc(OCc3cccc(-c4ccccc4)c3)ccc12 | 10 (≈ 4.14 µg/mL)

Tested on: Bacillus anthracis
Experiment: Antibacterial activity against Bacillus anthracis by broth microdilution method
Format: functional

Row | SMILES | MIC [µM]
57 | CNC(=O)CCc1c(C)c2ccc(OCc3ccc(-c4ccc(Cl)cc4)cc3)c(C)c2oc1=O | > 100
58 | Cc1c(CCC(=O)O)c(=O)oc2c(C)c(OCc3ccc(-c4ccc(Cl)c(Cl)c4)cc3)ccc12 | 3 (≈ 1.49 µg/mL)
59 | Cc1c(CCC(=O)O)c(=O)oc2c(C)c(OCc3ccc4ccccc4c3)ccc12 | 5 (≈ 2.01 µg/mL)
60 | Cc1c(CCC(=O)NCCN(C)C)c(=O)oc2c(C)c(OCc3ccc(-c4ccccc4)cc3)ccc12 | 2.5 (≈ 1.25 µg/mL)
61 | Cc1c(CCC(=O)O)c(=O)oc2cc(OCc3ccccc3-c3ccccc3)ccc12 | 5 (≈ 2.07 µg/mL)
62 | Cc1c(CCCC(=O)O)c(=O)oc2c(C)c(OCc3ccc(-c4ccccc4)cc3)ccc12 | 1.25 (≈ 0.553 µg/mL)
63 | Cc1c(CCC(=O)O)c(=O)oc2cc(OCc3ccc(-c4ccccc4)cc3)ccc12 | 2.5 (≈ 1.04 µg/mL)
64 | Cc1c(CCC(=O)O)c(=O)oc2c(C)c(OCc3ccc(-c4ccc(F)cc4)cc3)ccc12 | < 0.8
65 | Cc1c(CCC(=O)O)c(=O)oc2c(C)c(OCc3cccc4ccccc34)ccc12 | 65 (≈ 26.2 µg/mL)
66 | Cc1c(CC(=O)O)c(=O)oc2c(C)c(OCc3ccc(-c4ccccc4)cc3)ccc12 | 2.5 (≈ 1.04 µg/mL)
67 | Cc1c(CCC(=O)O)c(=O)oc2c(C)c(OCc3ccccc3-c3ccccc3)ccc12 | 2.5 (≈ 1.07 µg/mL)
68 | Cc1c(CCC(=O)O)c(=O)oc2cc(OCc3cccc(-c4ccccc4)c3)ccc12 | 2.5 (≈ 1.04 µg/mL)

Tested on: not listed separately
Experiment: Inhibition of Staphylococcus aureus ATCC 25923 replicative DnaB helicase-mediated ATP-dependent dissociation of Hel-5'FAM:Hel-3'BHQ by FRET assay
Outline: as §2

Row | SMILES | IC50 [µM]
69 | CNC(=O)CCc1c(C)c2ccc(OCc3ccc(-c4ccc(Cl)cc4)cc3)c(C)c2oc1=O | 38
70 | Cc1c(CCC(=O)O)c(=O)oc2c(C)c(OCc3ccc(-c4ccc(Cl)c(Cl)c4)cc3)ccc12 | 2.4
71 | Cc1c(CCC(=O)O)c(=O)oc2c(C)c(OCc3ccc4ccccc4c3)ccc12 | 8
72 | Cc1c(CCC(=O)NCCN(C)C)c(=O)oc2c(C)c(OCc3ccc(-c4ccccc4)cc3)ccc12 | 1.7
73 | Cc1c(CCC(=O)O)c(=O)oc2cc(OCc3ccccc3-c3ccccc3)ccc12 | 12
74 | Cc1c(CCCC(=O)O)c(=O)oc2c(C)c(OCc3ccc(-c4ccccc4)cc3)ccc12 | 2.2
75 | Cc1c(CCC(=O)O)c(=O)oc2cc(OCc3ccc(-c4ccccc4)cc3)ccc12 | 6
76 | Cc1c(CCC(=O)O)c(=O)oc2c(C)c(OCc3ccc(-c4ccc(F)cc4)cc3)ccc12 | 3.7
77 | Cc1c(CC(=O)O)c(=O)oc2c(C)c(OCc3ccc(-c4ccccc4)cc3)ccc12 | 8.6
78 | Cc1c(CCC(=O)O)c(=O)oc2c(C)c(OCc3ccccc3-c3ccccc3)ccc12 | 9
79 | Cc1c(OCc2ccc(-c3ccccc3)cc2)ccc2cc(CCC(=O)O)c(=O)oc12 | 14

Tested on: HeLa
Experiment: Cytotoxicity against human HeLa cells by MTS assay
Format: cell-based

Row | SMILES | CC50 [µM]
80 | CNC(=O)CCc1c(C)c2ccc(OCc3ccc(-c4ccc(Cl)cc4)cc3)c(C)c2oc1=O | 90.7
81 | Cc1c(CCC(=O)O)c(=O)oc2c(C)c(OCc3ccc(-c4ccc(Cl)c(Cl)c4)cc3)ccc12 | 19.2
82 | Cc1c(CCC(=O)O)c(=O)oc2c(C)c(OCc3ccc4ccccc4c3)ccc12 | 38
83 | Cc1c(CCC(=O)NCCN(C)C)c(=O)oc2c(C)c(OCc3ccc(-c4ccccc4)cc3)ccc12 | 1.1
84 | Cc1c(CCC(=O)O)c(=O)oc2cc(OCc3ccccc3-c3ccccc3)ccc12 | 7.8
85 | Cc1c(CCCC(=O)O)c(=O)oc2c(C)c(OCc3ccc(-c4ccccc4)cc3)ccc12 | 31
86 | Cc1c(CCC(=O)O)c(=O)oc2cc(OCc3ccc(-c4ccccc4)cc3)ccc12 | 21.2
87 | Cc1c(CCC(=O)O)c(=O)oc2c(C)c(OCc3ccc(-c4ccc(F)cc4)cc3)ccc12 | 19.2
88 | Cc1c(CC(=O)O)c(=O)oc2c(C)c(OCc3ccc(-c4ccccc4)cc3)ccc12 | 115
89 | Cc1c(CCC(=O)O)c(=O)oc2c(C)c(OCc3ccccc3-c3ccccc3)ccc12 | 4.4
90 | Cc1c(OCc2ccc(-c3ccccc3)cc2)ccc2cc(CCC(=O)O)c(=O)oc12 | > 100
91 | Cc1c(CCC(=O)O)c(=O)oc2cc(OCc3cccc(-c4ccccc4)c3)ccc12 | 10.1
